Results reported in ChEMBL document CHEMBL2375316, “Neocosmospora sp.-derived resorcylic acid lactones with in vitro binding affinity for human opioid and cannabinoid receptors” (J Nat Prod, 2013).

Columns and labels:
[1] = target: T1, Delta-type opioid receptor (Homo sapiens, UniProt P41143); assay: Displacement of [3H]-enkephalin from human delta opioid receptor transfected in CHOK1 cells at 10 uM after 60 mins relative to control; assay type: cell-based; conditions: CHO-K1
[2] = target: Mu-type opioid receptor (Homo sapiens) (UniProt P35372); conditions: CHO-K1, at 10 µM
Chain of Mu-type opioid receptor (Homo sapiens) (P35372 whole entry): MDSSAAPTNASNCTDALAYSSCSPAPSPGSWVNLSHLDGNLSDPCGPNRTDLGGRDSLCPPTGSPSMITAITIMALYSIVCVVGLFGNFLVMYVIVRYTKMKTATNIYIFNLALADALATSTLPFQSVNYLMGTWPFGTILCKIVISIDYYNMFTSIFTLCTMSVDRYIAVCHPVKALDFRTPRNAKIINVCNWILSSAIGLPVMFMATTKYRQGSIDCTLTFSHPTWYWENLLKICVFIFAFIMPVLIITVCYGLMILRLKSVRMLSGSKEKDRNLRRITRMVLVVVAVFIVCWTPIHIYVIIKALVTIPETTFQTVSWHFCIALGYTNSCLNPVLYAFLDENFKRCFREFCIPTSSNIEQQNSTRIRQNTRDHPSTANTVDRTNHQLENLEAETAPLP

[3] = target: Cannabinoid receptor 2 (Homo sapiens) (UniProt P34972); assay: Displacement of [3H]-CP55940 from human recombinant CB2 receptor transfected in HEK293 cells at 10 uM after 90 mins relative to control; assay type: cell-based
Chain of Cannabinoid receptor 2 (Homo sapiens) (P34972 whole entry): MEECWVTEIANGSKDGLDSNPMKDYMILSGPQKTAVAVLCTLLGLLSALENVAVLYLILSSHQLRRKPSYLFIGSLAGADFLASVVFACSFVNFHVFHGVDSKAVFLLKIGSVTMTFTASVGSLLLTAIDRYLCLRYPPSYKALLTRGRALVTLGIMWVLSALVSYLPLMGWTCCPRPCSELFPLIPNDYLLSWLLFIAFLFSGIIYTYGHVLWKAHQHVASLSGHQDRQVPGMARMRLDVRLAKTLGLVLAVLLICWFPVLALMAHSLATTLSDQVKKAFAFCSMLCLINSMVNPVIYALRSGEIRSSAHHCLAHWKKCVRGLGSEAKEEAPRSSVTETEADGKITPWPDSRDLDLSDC

[4] = target: Kappa-type opioid receptor (Homo sapiens) (UniProt P41145); conditions: CHO-K1, at 10 µM
Chain of Kappa-type opioid receptor (Homo sapiens) (P41145 whole entry): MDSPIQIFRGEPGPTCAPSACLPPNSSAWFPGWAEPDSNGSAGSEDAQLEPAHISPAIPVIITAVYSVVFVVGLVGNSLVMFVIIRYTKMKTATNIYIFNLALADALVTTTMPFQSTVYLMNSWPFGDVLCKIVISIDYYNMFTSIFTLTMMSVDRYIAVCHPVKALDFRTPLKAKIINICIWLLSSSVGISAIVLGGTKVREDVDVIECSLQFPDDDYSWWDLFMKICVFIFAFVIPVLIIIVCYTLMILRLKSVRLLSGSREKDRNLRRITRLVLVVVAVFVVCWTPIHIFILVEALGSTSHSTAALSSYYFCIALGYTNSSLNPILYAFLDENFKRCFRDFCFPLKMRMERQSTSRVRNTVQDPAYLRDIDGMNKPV

[5] = target: T1, Delta-type opioid receptor; assay: Agonist activity at human delta opioid receptor transfected in CHOK1 cells after 60 mins by [35S]GTPgammaS binding assay relative to control; assay type: functional, cell-based; conditions: CHO-K1
Summary of the method: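 [35S]GTPγS functional assay on membranes from CHO-K1 cells stably expressing δ-opioid receptor; diluted compound incubated with membrane at predetermined protein level plus 0.05 nM [35S]GTPγS, 60 min at room temperature. Terminated by vacuum filtration through GF/C filters, 10 washes 50 mM Tris-HCl pH 7.4, scintillation counting. Basal binding defined as binding with GTPγS buffers.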

[6] = target: T1, Delta-type opioid receptor; assay: Agonist activity at human delta opioid receptor transfected in CHOK1 cells after 60 mins by [35S]GTPgammaS binding assay
[7] = target: T1, Delta-type opioid receptor; assay: Displacement of [3H]-enkephalin from human delta opioid receptor transfected in CHOK1 cells after 60 mins; assay type: cell-based, CHO-K1
[8] = target: Cannabinoid receptor 1 (Homo sapiens) (UniProt P21554); assay: Displacement of [3H]-CP55940 from human recombinant CB1 receptor transfected in HEK293 cells at 10 uM after 90 mins relative to control; assay type: cell-based
Chain of Cannabinoid receptor 1 (Homo sapiens) (P21554 whole entry): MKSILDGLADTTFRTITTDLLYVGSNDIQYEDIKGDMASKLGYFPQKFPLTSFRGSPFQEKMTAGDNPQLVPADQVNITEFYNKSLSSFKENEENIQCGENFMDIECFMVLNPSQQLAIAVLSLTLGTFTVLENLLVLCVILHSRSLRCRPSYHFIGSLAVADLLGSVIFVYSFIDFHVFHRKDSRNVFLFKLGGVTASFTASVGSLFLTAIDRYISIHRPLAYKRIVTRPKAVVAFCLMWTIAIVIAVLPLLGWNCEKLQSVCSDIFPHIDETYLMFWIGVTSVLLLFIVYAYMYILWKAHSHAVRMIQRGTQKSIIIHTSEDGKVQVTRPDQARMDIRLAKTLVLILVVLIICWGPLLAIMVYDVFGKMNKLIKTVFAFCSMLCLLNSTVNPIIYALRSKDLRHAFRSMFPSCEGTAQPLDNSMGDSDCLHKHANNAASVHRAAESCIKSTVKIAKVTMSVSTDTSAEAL

T1 sequence (P41143 whole entry): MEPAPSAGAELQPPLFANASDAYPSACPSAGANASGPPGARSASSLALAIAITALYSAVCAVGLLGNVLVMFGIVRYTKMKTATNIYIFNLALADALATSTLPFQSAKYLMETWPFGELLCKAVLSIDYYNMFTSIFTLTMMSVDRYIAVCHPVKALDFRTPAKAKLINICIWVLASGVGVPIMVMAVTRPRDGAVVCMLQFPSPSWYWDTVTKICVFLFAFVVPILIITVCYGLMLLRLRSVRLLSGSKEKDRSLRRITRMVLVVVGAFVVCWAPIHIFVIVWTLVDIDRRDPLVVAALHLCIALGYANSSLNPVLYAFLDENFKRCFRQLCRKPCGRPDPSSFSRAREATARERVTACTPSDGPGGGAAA

Row | Compound | inhibition [1] [%] | inhibition [2] [%] | inhibition [3] [%] | inhibition [4] [%] | Emax [5] [%] | EC50 [6] [µM] | IC50 [7] [µM] | Ki [7] [µM] | inhibition [8] [%]
1 | COc1cc(O)c2c(c1)CC(=O)CCCC/C=C/C[C@@H](C)OC2=O | 44.7 | 22.4 | 44.5 | 11.4 | – | – | – | – | –
2 | C[C@@H]1C/C=C/CCCCC(=O)Cc2cc(O)cc(O)c2C(=O)O1 | 45.7 | 8.7 | – | 24.7 | – | – | – | – | –
3 | COc1cc(O)c2c(c1)CC(=O)CCCC(=O)CCC[C@@H](C)OC2=O | 54.9 | 24 | 46.3 | 32.7 | 2400 | 0.239 | 14.6 | 7.31 | –
4 | C[C@@H]1C[C@H]2O[C@@H]2/C=C\C=C\C(=O)Cc2c(Cl)c(O)cc(O)c2C(=O)O1 | – | 84.9 | 13 | – | – | – | – | – | 30.7
5 | C[C@@H]1CCCC(=O)CCCC(=O)Cc2cc(O)cc(O)c2C(=O)O1 | – | 41.3 | 27.7 | 8.1 | – | – | – | – | 47.4
6 | CCCCCCC(C)(C)c1ccc([C@@H]2C[C@H](O)CC[C@H]2CCCO)c(O)c1 | – | – | 90.3 | – | – | – | – | – | 88.8
